Test results as given in paper PMC5062748 (Drug development research, 2016).

molecular target: T1, HNE (Homo sapiens, UniProt P08246); assay: HNE inhibition assay; format: biochemical; details: not given
T1 sequence (P08246 30-247 limits assumed): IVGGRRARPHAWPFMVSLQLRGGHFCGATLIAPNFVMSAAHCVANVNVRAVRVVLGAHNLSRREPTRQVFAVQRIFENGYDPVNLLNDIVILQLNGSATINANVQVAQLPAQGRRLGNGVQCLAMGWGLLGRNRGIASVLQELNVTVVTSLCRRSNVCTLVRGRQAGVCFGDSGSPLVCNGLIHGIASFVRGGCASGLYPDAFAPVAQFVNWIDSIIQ
Summary of the method: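 Human neutrophil elastase (20 mU/mL) in 200 mM Tris–HCl pH 7.5, 0.01% BSA, 0.05% Tween-20, with test compound at varied concentrations (DMSO final 1%, top 50 µM). Reaction started with 25 µM substrate. Fluorescence (ex 355/em 460 nm) read every 30 s for 10 min at 25 °C. IC50 from % inhibition vs log concentration (≥6 points). Mean ± SD of three independent experiments.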

SMILES | IC50 [µM]
CCOC(=O)c1cn(C(=O)c2ccc(Cl)cc2)c2ccccc12 [2e, Ethyl 1-(4-chlorobenzoyl)-1H-indole-3-carboxylate] | 3.8 ± 0.4
CCOC(=O)c1cn(C(=O)c2ccc(F)cc2)c2ccccc12 [2g, Ethyl 1-(4-fluorobenzoyl)-1H-indole-3-carboxylate] | 12.2 ± 2.3
Cc1ccc(C(=O)n2cc(C(=O)Nc3ccccc3)c3ccccc32)cc1 [5c, 1-(4-methylbenzoyl)-N-phenyl-1H-indole-3-carboxamide] | 45.3 ± 6.7
CCOC(=O)c1cn(C(=O)c2cccc(C)c2)c2ccc(Br)cc12 [7a, Ethyl 5-bromo-1-(3-methylbenzoyl)-1H-indole-3-carboxylate] | 21.6 ± 3.3

Second part, the compound after the results:

IC50 [µM] | SMILES
10.5 ± 1.7 | CCOC(=O)c1cn(C(=O)c2ccc(C)cc2)c2cc(Br)ccc12 [7c, Ethyl 6-bromo-1-(4-methylbenzoyl)-1H-indole-3-carboxylate]
2.4 ± 0.4 | CCOC(=O)c1cn(C(=O)c2cccc(C)c2)c2ccc([N+](=O)[O-])cc12 [7d, Ethyl 1-(3-methylbenzoyl)-5-nitro-1H-indole-3-carboxylate]
13.2 ± 1.8 | CCOC(=O)c1cn(C(=O)c2ccc(C)cc2)c2ccc([N+](=O)[O-])cc12 [7e, Ethyl 1-(4-methylbenzoyl)-5-nitro-1H-indole-3-carboxylate]

same assay, conditions: highest tested concentration 50 µM

SMILES | HNE inhibitory activity (in words)
CCOC(=O)c1cn(-c2cccc(C)c2)c2ccccc12 [2a, Ethyl 1-(m-tolyl)-1H-indole-3-carboxylate] | lack of activity
CCOC(=O)c1cn(C(=O)c2cccc(C)c2)c2ccccc12 [2c, Ethyl 1-(3-methylbenzoyl)-1H-indole-3-carboxylate] | inactive
CCOC(=O)c1cn(C(=O)c2cccc(Cl)c2)c2ccccc12 [2f, Ethyl 1-(3-chlorobenzoyl)-1H-indole-3-carboxylate] | inactive
Cc1ccc(S(=O)(=O)n2cc(C(=O)Nc3ccccc3)c3ccccc32)cc1 [5f, N-phenyl-1-tosyl-1H-indole-3-carboxamide] | lack of activity
CCOC(=O)c1cn(C(=O)c2cccc(C)c2)c2cc(Br)ccc12 [7b, Ethyl 6-bromo-1-(3-methylbenzoyl)-1H-indole-3-carboxylate] | no activity

Other lines, results leading:

HNE inhibitory activity (in words) | SMILES
no activity | CCOC(=O)c1cn(C(=O)c2ccc(C)cc2)c2ccc(N)cc12 [compound 8, Ethyl 5-amino-1-(4-methylbenzoyl)-1H-indole-3-carboxylate]
no activity | CCOC(=O)c1cn(C(=O)c2ccc(C)cc2)c2ccc(NC(C)=O)cc12 [compound 9, Ethyl 5-acetamido-1-(4-methylbenzoyl)-1H-indole-3-carboxylate]
